From ChEMBL document CHEMBL1649230, “Aryl rhodanines specifically inhibit staphylococcal and enterococcal biofilm formation” (Antimicrob Agents Chemother, 2009)

What was measured:
[1] = test system: Staphylococcus epidermidis; assay: Antimicrobial activity against Staphylococcus epidermidis ATCC 35984 assessed as inhibition of bacterial biofilm after 18 hrs by broth microdilution method; assay type: functional
Summary of the method: (§1)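 Static biofilm in tissue culture-treated polystyrene 96-well plates in 0.5× TSB with 1% glucose. Overnight culture diluted 1:100 gives about 5 × 10^6 cells/well. Compound 2-fold series, final 0.2–100 μM, 2% DMSO. Incubated 18 h at 37°C. Washed, heat-fixed 60°C for 60 min, stained with 0.06% crystal violet, read at OD600. MBIC is the lowest concentration giving ≥80% inhibition versus untreated. Geometric mean of ≥3 independent experiments.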

Staphylococcus aureus [2] = assay: Antimicrobial activity against Staphylococcus aureus ATCC 35556 assessed as inhibition of bacterial biofilm formation after 18 hrs by broth microdilution method in presence of 5 ug/ml fibronectin; assay type: functional
Summary of the method: (§2)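 Polystyrene 96-well wells precoated with 100 μl fibronectin or fibrinogen (0–20 μg protein/ml) for 24 h at 4°C. Wells then washed with sterile water. The standard MBIC biofilm assay followed: 0.5× TSB with 1% glucose, 2% DMSO, 18 h at 37°C, crystal violet read at OD600.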

Staphylococcus aureus [3] = assay: Antimicrobial activity against Staphylococcus aureus ATCC 35556 assessed as inhibition of bacterial biofilm after 18 hrs by broth microdilution method; assay type: functional; summary of the method: as §1
Staphylococcus aureus [4] = assay: Antimicrobial activity against Staphylococcus aureus ATCC 35556 assessed as inhibition of bacterial biofilm formation after 18 hrs by broth microdilution method in presence of 1 ug/ml fibronectin; assay type: functional; summary of the method: as §2
Staphylococcus aureus [5] = assay: Antimicrobial activity against community acquired Staphylococcus aureus NCTC 8325 assessed as inhibition of bacterial biofilm after 18 hrs by broth microdilution method; assay type: functional; summary of the method: as §1
Staphylococcus aureus [6] = assay: Antimicrobial activity against Staphylococcus aureus ATCC 35556 assessed as inhibition of bacterial biofilm formation after 18 hrs by broth microdilution method in presence of 20 ug/ml fibronectin; assay type: functional; summary of the method: as §2
Staphylococcus aureus [7] = assay: Antimicrobial activity against community acquired methicillin-susceptible Staphylococcus aureus assessed as inhibition of bacterial biofilm after 18 hrs by broth microdilution method; assay type: functional; summary of the method: as §1
Staphylococcus aureus [8] = assay: Antimicrobial activity against community acquired methicillin-resistant Staphylococcus aureus isolate 22733 assessed as inhibition of bacterial biofilm after 18 hrs by broth microdilution method; assay type: functional
Summary of the method: (§3)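 Biofilm MBIC on tissue culture-treated polystyrene 96-well plates. Twofold dilutions, 0.2 to 100 μM final, with 2% DMSO final. Inoculum was an overnight culture diluted 1:100 (~5 × 10^6 cells/well) in 0.5× TSB plus 1% glucose, grown 18 h at 37°C. Wells washed, heat-fixed 60°C 60 min, stained with 0.06% crystal violet, OD600 read. MBIC is the lowest concentration giving ≥80% inhibition versus untreated; geometric mean of ≥3 experiments.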

[9] = test system: Staphylococcus epidermidis; assay: Antimicrobial activity against coagulase-negative Staphylococcus epidermidis isolate WTBF-41 assessed as inhibition of bacterial biofilm after 18 hrs by broth microdilution method; assay type: functional; summary of the method: as §3
Staphylococcus aureus [10] = assay: Antimicrobial activity against Staphylococcus aureus ATCC 35556 assessed as inhibition of bacterial biofilm formation after 18 hrs by broth microdilution method in presence of 10 ug/ml fibronectin; assay type: functional; summary of the method: as §2
Enterococcus faecalis [11] = assay: Antimicrobial activity against Enterococcus faecalis isolate F177 on medical grade silicone disk assessed as inhibition of bacterial biofilm after 18 hrs by broth microdilution method
[12] = test system: Staphylococcus epidermidis; assay: Antimicrobial activity against coagulase-negative Staphylococcus epidermidis isolate WTBF-47 assessed as inhibition of bacterial biofilm after 18 hrs by broth microdilution method; assay type: functional; summary of the method: as §1
Escherichia coli = assay: Antimicrobial activity against Escherichia coli ATCC 25922 assessed as inhibition of bacterial biofilm after 18 hrs by broth microdilution method; assay type: functional
Summary of the method: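 Polystyrene plates with breathable lids in 1× TSB (0.25% glucose), 37°C for 18 h. Biofilms form at the air-liquid interface. Stained with crystal violet, dye eluted with 30% acetic acid, OD read. Compound 2-fold series, final 0.2–100 μM in 2% DMSO. MBIC taken at ≥80% inhibition versus untreated. Geometric mean of ≥3 experiments.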

Staphylococcus aureus [13] = assay: Antimicrobial activity against Staphylococcus aureus ATCC 35556 assessed as inhibition of bacterial biofilm formation after 18 hrs by broth microdilution method in presence of 5 ug/ml fibrinogen; assay type: functional; summary of the method: as §2
Enterococcus faecium [14] = assay: Antimicrobial activity against vancomycin-resistant Enterococcus faecium isolate 1401 assessed as inhibition of bacterial biofilm after 18 hrs by broth microdilution method; assay type: functional; summary of the method: as §3
Enterococcus faecium [15] = assay: Antimicrobial activity against vancomycin-resistant Enterococcus faecium isolate F1181 assessed as inhibition of bacterial biofilm after 18 hrs by broth microdilution method; assay type: functional; summary of the method: as §3
Staphylococcus aureus [16] = assay: Antimicrobial activity against community acquired methicillin-resistant Staphylococcus aureus isolate 44081 assessed as inhibition of bacterial biofilm after 18 hrs by broth microdilution method; assay type: functional; summary of the method: as §3
Enterococcus gallinarum = assay: Antimicrobial activity against vancomycin-resistant Enterococcus gallinarum isolate 2392 on medical grade silicone disk assessed as inhibition of bacterial biofilm after 18 hrs by broth microdilution method; assay type: functional
Summary of the method: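 Medical-grade silicone disks glued to 24-well plate bottoms. Compound added to a 1:100 overnight-culture inoculum (0.5× TSB, 1% glucose) at 2% DMSO final; ≥3 wells each, ~18 h at 37°C. Washed with water, heat-fixed 60°C 60 min, stained with 0.06% crystal violet, eluted with 30% acetic acid, OD600 read. Repeated ≥3 times.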

[17] = Cytotoxicity against human HeLa cells after 3 days by MTT assay; assay type: cell-based
Summary of the method: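 HeLa cells were seeded at 4 × 10^3 per well with or without serial dilutions of compound in DMSO. Plates were incubated 3 days at 37°C in minimal essential medium with 10% calf serum, and viability was read by MTT. CC50 was the concentration that reduced MTT-to-formazan conversion by 50%.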

Staphylococcus aureus [18] = assay: Antimicrobial activity against Staphylococcus aureus NCTC 8325 on medical grade silicone disk assessed as inhibition of bacterial biofilm after 18 hrs by broth microdilution method
Enterococcus faecium [19] = assay: Antimicrobial activity against vancomycin-resistant Enterococcus faecium isolate EF1509 assessed as inhibition of bacterial biofilm after 18 hrs by broth microdilution method; assay type: functional; summary of the method: as §3
Staphylococcus aureus [20] = assay: Antimicrobial activity against methicillin-susceptible Staphylococcus aureus on medical grade silicone disk assessed as inhibition of bacterial biofilm after 18 hrs by broth microdilution method; assay type: functional
Summary of the method: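 S. aureus ATCC 35556 biofilms were grown on autoclaved medical-grade silicone disks fixed in 24-well plates. The inoculum was a 1:100 dilution of an overnight culture in 0.5× TSB with 1% glucose, with compound at 0× to 8× MBIC and 2% DMSO final, in at least three wells. Plates were held about 18 h at 37°C, water-washed, heat-fixed at 60°C for 60 min, and stained with 0.06% CV. CV was eluted in 30% acetic acid and read at OD600, averaging three disks; runs were repeated ≥3 times.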

Staphylococcus aureus [21] = assay: Antimicrobial activity against community acquired methicillin-resistant Staphylococcus aureus isolate 49404 assessed as inhibition of bacterial biofilm after 18 hrs by broth microdilution method; assay type: functional; summary of the method: as §3
Staphylococcus aureus [22] = assay: Antimicrobial activity against Staphylococcus aureus ATCC 35556 assessed as inhibition of bacterial biofilm formation after 18 hrs by broth microdilution method in presence of 2 ug/ml fibrinogen; assay type: functional; summary of the method: as §2
Enterococcus faecalis [23] = assay: Antimicrobial activity against vancomycin-resistant Enterococcus faecalis ATCC 51299 assessed as inhibition of bacterial biofilm after 18 hrs by broth microdilution method; assay type: functional; summary of the method: as §3

| Compound | MBIC [1] [µM] | MBIC (Staphylococcus aureus [2]) [µM] | MBIC (Staphylococcus aureus [3]) [µM] | MBIC (Staphylococcus aureus [4]) [µM] | MBIC (Staphylococcus aureus [5]) [µM] | MBIC (Staphylococcus aureus [6]) [µM] | MBIC (Staphylococcus aureus [7]) [µM] | MBIC [9] [µM] | MBIC (Staphylococcus aureus [10]) [µM] | MBIC90 (Enterococcus faecalis [11]) | MBIC [12] [µM] | MBIC (Escherichia coli) | MBIC (Staphylococcus aureus [13]) [µM] | MBIC (Enterococcus faecium [14]) | MBIC (Enterococcus faecium [15]) | CC50 at 72 h [17] [µM] | MBIC90 (Staphylococcus aureus [18]) [µM] | MBIC (Enterococcus faecium [19]) | MBIC90 (Staphylococcus aureus [20]) [µM] | MBIC (Staphylococcus aureus [22]) [µM] | also measured |
| --- | --- | --- | --- | --- | --- | --- | --- | --- | --- | --- | --- | --- | --- | --- | --- | --- | --- | --- | --- | --- | --- |
| C=CCOc1cc(/C=C2\SC(=S)N(c3ccc(F)cc3)C2=O)ccc1O | 17.7 | 3.125 | 2.6 | 3.125 | 14.9 | 3.125 | 10.5 | 17.7 | 3.125 | 100 µM | 29.7 | >=100 uM | 3.125 | 79.4 µM | >=100 uM | 76.4 | 100 | 59.5 µM | 100 | 3.125 | MBIC (Staphylococcus aureus [8]): 100 µM; MBIC (Staphylococcus aureus [16]): 39.7 µM; MBIC90 (Enterococcus gallinarum): 100 µM; MBIC (Staphylococcus aureus [21]): 15.7 µM |
| CCOc1cc(/C=C2\SC(=S)N(c3ccc(F)cc3)C2=O)ccc1O | 17.7 | 3.125 | 2.6 | 3.125 | 25 | 6.25 | 14.9 | 14.9 | 6.25 | >=100 uM | 29.7 | >=100 uM | 3.125 | 100 µM | >=100 uM | ≥ 100 | 79.4 | >=100 uM | 79.4 | 3.125 | MBIC (Staphylococcus aureus [8]): 50 µM; MBIC (Enterococcus faecalis [23]): 12.5 µM; MBIC (Staphylococcus aureus [16]): 79.4 µM; MBIC90 (Enterococcus gallinarum): >=100 uM; MBIC (Staphylococcus aureus [21]): 63 µM |
| CCOc1cc(/C=C2\SC(=S)N(c3cccc(F)c3)C2=O)ccc1O | 25 | 6.25 | 4.4 | 6.25 | 25 | 6.25 | 14.9 | 17.7 | 6.25 | >=100 uM | 42 | >=100 uM | 6.25 | >=100 uM | >=100 uM | ≥ 100 | 70.7 | >=100 uM | 70.7 | 6.25 | MBIC (Staphylococcus aureus [8]): 70.7 µM; MBIC (Enterococcus faecalis [23]): 25 µM; MBIC90 (Enterococcus gallinarum): >=100 uM |
| CCOc1cc(/C=C2\SC(=S)N(c3cccnc3)C2=O)ccc1O | 12.5 | 12.5 | 10.5 | 12.5 | 12.5 | 12.5 | 12.5 | 17.7 | 12.5 | 19.8 µM | 12.5 | >=100 uM | 12.5 | 19.8 µM | >=100 uM | ≥ 100 | 25 | 21 µM | 25 | 12.5 | MBIC (Enterococcus faecalis [23]): 8.8 µM; MBIC (Staphylococcus aureus [16]): 25 µM; MBIC (Staphylococcus aureus [21]): 31.5 µM |
